Results collected from several papers.
Action: inhibitor
EGFR L858R/T790M: Epidermal growth factor receptor (EGFR, Homo sapiens, UniProt P00533, L858R/T790M)
EGFR T790M: Epidermal growth factor receptor (EGFR, Homo sapiens, UniProt P00533, T790M)
EGFR: Epidermal growth factor receptor (EGFR, Homo sapiens, UniProt P00533)
EGFR L858R: Epidermal growth factor receptor (EGFR, Homo sapiens, UniProt P00533, L858R)

| Compound | target | assay | test system | setting | inhibition |
| --- | --- | --- | --- | --- | --- |
| C=CC(=O)Nc1cc(Nc2nc(N3CCc4sccc4C3)c3cccnc3n2)c(OC)cc1N1CCN(C(C)=O)CC1 | EGFR L858R/T790M | enzyme activity, ELISA |  | 0.1 µM | 19.4% |
| COc1cc(-c2cc(-c3ccc(N4CCNCC4)cc3)cnc2N)cc(OC)c1OC | EGFR T790M | enzyme activity |  | 0.1 µM | 2% |
| C=C(Cl)C(=O)Nc1cc(Nc2nc(N3CCCC3)c3sccc3n2)c(OC)cc1N(C)CCN(C)C | EGFR L858R/T790M | enzyme activity, ELISA |  | 0.1 µM | 12.7% |
| CN(C)C1CCN(CC#Cc2nn(C3CCCC3)c3nc(NCc4ccccc4)ncc23)C1 (stereo not shown) | EGFR | enzyme activity, FRET |  | 10 µM | 17% |
| CC/C(=N\NC(=O)NCc1cccc(O)c1)c1ccc(O)c(C)c1O | Epidermal growth factor receptor (EGFR, Homo sapiens, UniProt P00533, del746-750) | enzyme activity |  | 0.1 µM | -0.6% |
| CS(=O)(=O)Nc1cc(-c2ccc3ncnc(Nc4ccc(F)c(Cl)c4)c3c2)cnc1Cl | EGFR | enzyme activity, FRET |  | 10 µM | 90 to 100% |
| CCCS(=O)(=O)Nc1ccc(F)c(C(=O)c2c[nH]c3ncc(-c4ccc(Cl)cc4)cc23)c1F | EGFR | enzyme activity |  | 1 µM | < 10% |
| CN1CC(Oc2cnc(C#N)cc2-c2ccn3nc(NC(=O)C4CC4)cc3c2)C1 | EGFR | enzyme activity |  | 1 µM | -1% |
| COc1cc(N(C)CCN(C)C)c(NC(=O)C=C(C)C)cc1Nc1nc(Nc2cnn(C)c2)c2sccc2n1 | EGFR L858R/T790M | enzyme activity, ELISA |  | 0.1 µM | 25.1% |
| CNCc1ccc(-c2cc(-c3nc(-c4ccc(S(=O)(=O)C(C)C)cc4)cnc3N)on2)cc1 | EGFR | enzyme activity |  | 0.4 µM | 0% |
| COc1cc2c(Nc3cccc(OCCn4ccnc4[N+](=O)[O-])c3)ncnc2cc1OCCCN1CCOCC1 | EGFR | enzyme activity, FRET |  | 1 µM | 24% |
| CS(=O)(=O)Nc1cccc(-c2csc(NC(=O)CSc3nc4nccnc4c(=O)n3CCc3ccccc3)n2)c1 | EGFR | enzyme activity |  | 10 µM | -1% |
| CCC(=O)Nc1cc(Nc2nc(N3CCc4sccc4C3)c3cccnc3n2)c(OC)cc1N1CCN(CCO)CC1 | EGFR L858R/T790M | enzyme activity, ELISA |  | 0.1 µM | 30.3% |
| O=C(CSc1nc2nccnc2c(=O)n1CCc1ccccc1)Nc1nccs1 | EGFR L858R | enzyme activity |  | 10 µM | 1% |
| C=CC(=O)Nc1cc(Nc2nc(N3CCc4sccc4C3)c3sccc3n2)c(OC)cc1N1CCN(C)CC1 | EGFR L858R/T790M | enzyme activity, ELISA |  | 0.1 µM | 25.6% |
| COc1cc2ncnc(Nc3ccc(Oc4ccccc4)cc3C)c2cc1OC | EGFR T790M | enzyme activity |  | 1 µM | 50% |
| CCC(=O)Nc1cc(Nc2nc(N3CCc4sccc4C3)c3cccnc3n2)c(OC)cc1N1CCOCC1 | EGFR L858R/T790M | enzyme activity, ELISA |  | 0.1 µM | 7.6% |
| CNc1cc(Oc2cc(C(=O)Nc3cc(N4CCN(C)CC4)cc(C(F)(F)F)c3)ccc2C)ncn1 | EGFR | target engagement in cells, chemoproteomics | Huh-7 | 1 µM | -15.5% |
| COc1cc2ncnc(Nc3ccc(Oc4ccccc4)c(C)c3C)c2cc1OC | EGFR L858R | enzyme activity |  | 1 µM | 65% |
